p-CIP stab down: compounds decreasing mouse p/CIP protein stability | Q05BA5 | F442A p/CIP-EGFP cells, EGFP fluorescence, 16 h | decrease of EGFP signal, % at 10 µM | 290,000 tested, 0.01% active;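 active = EGFP signal decrease of at least 30% at 10 µM or well 3 SD below plate mean, unless failing retest; inactive = the rest, including hits failing retest or dose response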
Pemphigus Ab inh: inhibitors of pemphigus antibody binding to human desmoglein-3. P32926. DSG3-coupled beads, scFv-anti-DSG3-GFP binding, flow cytometry; hits give low values. binding (percent of control), % at 10 µM. 310,000 tested, 0.48% active;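 active = binding more than 3 SD below its plate's average and above zero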;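 note: hits lower antibody fragment binding to DSG3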
CHT allo act: allosterically activates the human high affinity choline transporter | Q9GZV3 | 310,000 tested, 0.49% active | CHT-expressing cells, membrane potential dye, choline EC20; hits give high values; LV-AA mutant CHT in HEK293 cells | AID 488977 | B-score at 10 µM;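 active = initial fluorescence not abnormally high and integrated response B-score, plate-corrected, over 3 SD above library mean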
CHT inh: inhibits the human high affinity choline transporter | 310,000 tested, 0.86% active | CHT-expressing cells, membrane potential dye, choline response; hits give low values | B-score at 10 µM | AID 488975;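 active = B-score over 3 SD under the library average, and starting fluorescence ratio not unusually high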;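 note: choline stimulus applied at its EC90 after an EC20 pre-addition; B-score computed on integrated fluorescence ratio after choline addition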
GPR7 antag: human neuropeptides B/W receptor 1 antagonism; GPR7-expressing cells, fluorescence antagonist assay; AID 1861; inhibition, % at 4.4 µM; 290,000 tested, 1.1% active; P48145; in the data active = inhibition above about 16%, passing the limit was not always enough;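 note: cells stimulated with the agonist NPW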
Target sequence (P48145 whole entry, looked up): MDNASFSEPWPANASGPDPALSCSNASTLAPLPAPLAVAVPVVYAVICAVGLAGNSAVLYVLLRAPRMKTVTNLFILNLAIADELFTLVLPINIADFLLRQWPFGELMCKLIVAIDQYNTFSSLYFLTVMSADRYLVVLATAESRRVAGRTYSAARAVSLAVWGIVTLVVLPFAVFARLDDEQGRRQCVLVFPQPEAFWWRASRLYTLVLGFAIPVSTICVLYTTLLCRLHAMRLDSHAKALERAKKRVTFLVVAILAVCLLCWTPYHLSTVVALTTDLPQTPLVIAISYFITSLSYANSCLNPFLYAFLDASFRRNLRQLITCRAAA
T cell HTS: T cell immune modulators affecting CD8 T cell-vesicle binding; 330,000 tested, 0.068% active; 2C CD8+ T cell-vesicle binding, flow cytometry; hits give low values; AID 2052; response (vesicle binding), % at 7 µM;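 active = response, share of CD8 T cells binding vesicles, and their 90th percentile fluorescence all below set limits, cut at about 80% in these data, passing the limit was not always enough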;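 note: values below 100% mean blocked vesicle binding to the CD8+ T cells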
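System: murine 2C transgenic CD8+ T lymphocytes; also added: QL9-loaded Drosophila micro-vesicles; times: binding 1.5 h at 37 °C; measured by: flow cytometry, PE anti-B7-1 (FL2) versus Alexa647 anti-CD8 (FL8), PFA-fixed; control set: Peptide-free naked vesicles (low) and QL9 vesicles with 0.7% DMSO vehicle (high)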
GPR7 antag cf: human GPR7 antagonism, confirmation assay. shares compounds with GPR7 antag. GPR7-expressing cells, calcium fluorescence antagonist mode. inhibition, % at 4.4 µM. 2,400 tested, 52% active. AID 1952; in the data active = inhibition above about 24%;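 note: stimulated with the GPR7 agonist NPW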
MCHR1 antag: counter-screen for GPR7 antagonists: antagonists of human MCHR1. shares compounds with GPR7 antag. MCHR1-expressing cells, fluorescence antagonist assay. inhibition, % at 4.4 µM. 2,400 tested, 62% active. AID 2148; in the data active = inhibition above about 22%
Hits are given with their value; . = inactive; ? = inconclusive; / = no result shown. Shown are actives, neighbours in structure and some others; about 2.3% of the full set was active somewhere.

SMILES	p-CIP stab down	Pemphigus Ab inh	CHT allo act	CHT inh	GPR7 antag	T cell HTS	GPR7 antag cf	MCHR1 antag
O=C(c1ccc(Cl)c(Cl)c1)N(Cc1ccco1)c1ccc(O)cc1	.	.	.	.	28.7	.	.	.
Nc1nnnn1CC(=O)OCc1cccc(Br)c1	.	.	.	.	27.2	.	.	.
CC(=O)c1ccc(N2CCN(C(=O)c3cc4c(s3)CCCC4)CC2)cc1	.	.	.	.	26	.	30	61
CCOC(=O)[C@H]1[C@H]2COc3cc(OC)ccc3[C@@H]2N2C(=O)[C@@H](CO)NC(=O)[C@@]12C	/	/	/	/	/	.	/	/
COc1cc(/C=N/NC(=O)Nc2ccccc2)ccc1OC(C)=O	.	.	.	.	.	.	/	/
CC(C)c1ccc(C(=O)CSc2ncn[nH]2)cc1	.	.	.	.	.	.	/	/
CC(C)(C)C(=O)NC1(C(F)(F)F)NC(=O)N(Cc2ccccc2)C1=O (centres undefined)	.	/	.	.	24.9	.	.	.
CCC(C(=O)N1CCN(Cc2ccc3c(c2)OCO3)CC1)n1nnc2ccccc2c1=O (centres undefined)	/	.	/	/	/	/	/	/
CC(Oc1ccc(Cl)cc1)C(=O)Nc1ccc(S(=O)(=O)Nc2nccs2)cc1 (centres undefined)	.	.	.	.	24	.	.	.
O=C(CCN1C(=O)COc2ccccc21)NCc1cccnc1	.	.	.	.	28	.	.	.
CN(CC(=O)Nc1ccc(Cl)c(Cl)c1)CC(=O)N1CCc2ccccc21	/	.	/	/	/	/	/	/
OC(c1ccccc1)C(NCc1ccccc1)c1ccccc1 (centres undefined)	/	.	/	/	/	/	/	/
Cc1ccc(/C(N)=N/OC(=O)c2cccc(Cn3cc(C(F)(F)F)ccc3=O)c2)cc1	.	.	.	.	21	.	.	23
Cc1ccc2occ(/C=N/O)c(=O)c2c1	.	.	.	.	.	.	/	/
COc1ccc(OCC(=O)Nc2ccc3c(c2)C(=O)NC3=O)cc1	.	.	.	.	29	.	26	.
Cc1cc(C)c2oc(C(=O)N(Cc3ccccc3)c3ccccn3)cc(=O)c2c1	.	.	.	.	26	.	.	.
CCCCCCc1nc2nc(Cl)c(Cl)nc2[nH]1	/	.	/	/	/	/	/	/
COc1ccc2[nH]c3c4c(ccc3c2c1)C(=O)C=CC4=O	.	.	/	/	23	/	62	80
O=C1CCC(c2ccccc2)N1c1ccccc1 (centres undefined)	/	.	/	/	/	/	/	/
COc1cc(NC(=O)c2sc3ncn(CC(=O)N4CCCCC4C)c(=O)c3c2C)cc(OC)c1OC (centres undefined)	/	.	/	/	/	/	/	/
CC(=O)c1ccc(NC(=O)Nc2cccc(Cl)c2)cc1	.	.	.	.	28.7	.	36.8	67.3
CCN(CC)S(=O)(=O)c1ccc2c(c1)c(=O)c(C(=O)NCCN(C)CCc1ccccc1)cn2C	.	.	.	.	.	.	/	/
CC(Oc1ccc(Cl)cc1)C(=O)Nc1ccc(S(=O)(=O)N2CCOCC2)cc1 (centres undefined)	.	?	.	.	56	.	53	61
CC1(c2ccc(OC(F)F)cc2)NC(=O)N(CC(=O)Nc2ccc(Cl)cc2F)C1=O (centres undefined)	.	.	.	.	55	.	67	64
CCOc1ccc(NC(=O)CN2C(=O)NC(C)(c3ccc(OC(F)F)cc3)C2=O)cc1 (centres undefined)	.	.	.	.	75	.	81	74
SMILES	p-CIP stab down	Pemphigus Ab inh	CHT allo act	CHT inh	GPR7 antag	T cell HTS	GPR7 antag cf	MCHR1 antag
CCCCN1C(=O)CC2CCOC21C (centres undefined)	/	.	/	/	/	/	/	/
Cc1coc2cc3oc(=O)c(CCC(=O)NCCCN4CCOCC4)c(C)c3cc12	.	.	.	.	43	.	.	.
O=C(CN1C(=O)c2ccccc2C1=O)Nc1ccccc1F	.	.	.	.	21	.	.	38
O=c1c(/C=N/O)coc2ccc3ccccc3c12	.	/	.	.	27	.	.	.
CC(C)CNS(=O)(=O)c1ccc(NC(=O)Cn2nc(-c3ccc(F)cc3)ccc2=O)cc1	.	.	.	.	33.3	.	.	.
CCCCn1c(N)c(N(CCOC)C(=O)c2oc3c(Cl)cccc3c2C)c(=O)[nH]c1=O	/	.	/	/	/	/	/	/
CCn1c(=O)c2c(nc3n2CCCN3CCc2ccc(OC)c(OC)c2)n(C)c1=O	.	.	.	.	.	.	/	/
CC(C)(C)OC(=O)NCCCCCc1nnc(SCc2ccccc2F)o1	.	.	.	.	.	.	/	/
CC(=O)OCCNc1cc(Sc2nc3ccccc3[nH]2)c2nonc2c1[N+](=O)[O-]	.	.	.	.	33	.	60	101
Cc1ccc(C2CC(C(F)F)n3ncc(C(=O)Nc4c(C)nn(Cc5c(F)cccc5Cl)c4C)c3N2)cc1 (centres undefined)	.	/	.	.	24	.	56	27
O=c1c(-c2ccccc2)cocc1-c1ccccc1	/	.	/	/	/	/	/	/
O=C(COc1ccc(S(=O)(=O)N2CCCC2)cc1)NCc1cccnc1	.	.	.	.	.	.	/	/
COc1ccccc1CNCC(O)Cn1c2ccccc2c2ccccc21 (centres undefined)	.	.	.	.	37	.	68	73
CN(C(=O)COC(=O)/C=C/c1ccccc1)C1CCS(=O)(=O)C1 (centres undefined)	/	.	/	/	/	/	/	/
COC(=O)[C@@H](Cc1c[nH]c2ccccc12)NC(=O)CCC(=O)c1ccc(Br)cc1	.	.	.	.	/	.	/	.
CN1OC[C@@H]2CN(S(=O)(=O)c3cccc4ccccc34)[C@H](c3ccc(-c4cccnc4)cc3)C[C@@H]21	/	.	/	/	/	/	/	/
O=C1OCCC1Sc1nnnn1-c1ccccc1 (centres undefined)	.	.	.	.	.	.	/	/
Cc1cc(NC(=O)CN2C(=O)NC(C)(c3ccccc3Cl)C2=O)no1 (centres undefined)	/	.	/	/	/	.	/	/
CC(=O)c1ccc(C(=O)Nc2ccc3c(c2)C(=O)NC3=O)cc1	.	.	.	.	22	.	.	.
COc1cc(CC(=O)C(=O)O)oc(=O)c1	/	.	/	/	/	/	/	/
Cc1ccc(NC(=O)CN2C(=O)NC(C)(c3ccc(Cl)cc3)C2=O)cc1 (centres undefined)	.	.	.	.	23	.	43	29
COC(=O)c1ccc(COc2cccc3c2CCN(Cc2cccc(C)c2)C3=O)o1	.	.	.	.	22	.	43	70

Screens (PubChem BioAssay)
